# High-throughput results (PubChem)
# XBP1 UPR activ – activators of adaptive arm of unfolded protein response (XBP1); CHO-XBP1 luciferase reporter, IRE1-XBP1 UPR activation, luminescence; percent of tunicamycin response, DMSO as zero; activation, % at 20 µM; hit rate 0.33% among 330,000; AID 463104;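 active means versus positive control, 20 µM dose yields 30% or more activation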;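 further: 100% = tunicamycin at 10 µg/mL and 0% = DMSO only wells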
#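 assay system = CHO-XBP1 luciferase reporter cells | amount = 1000 cells/well | buffer or medium = F12 plus 10% FBS | compound dosing = single point, 20 µM final compound, 1% DMSO | incubation = 16-18 h cell attachment at 37 °C, then 6 h compound exposure | detection = Steady-Glo luminescence read | controls = tunicamycin 10 µg/mL and vehicle-only wells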
# UPR CHOP act – apoptotic UPR (CHOP) activation. CHO-CHOP luciferase reporter, luminescence; percent of tunicamycin response over DMSO baseline. activation, % at 10 µM. hit rate 0.34% among 330,000. AID 449763;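 active means at 10 µM dose, activation of 40% or more, normalized to positive control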;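 further: 100% = tunicamycin at 10 µg/mL and 0% = DMSO alone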
#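 System: CHO-CHOP luciferase reporter cell line | Buffer or medium: F12 medium containing 10% fetal bovine serum | Doses: One dose, 10 µM in 0.5% DMSO | Times: 6 h compound exposure at 37 °C after overnight seeding | Signal: Luciferase luminescence | Read-out: % activation vs tunicamycin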
# CSC inhib – cancer stem cell inhibition; cancer stem cell-like cells viability, luminescence; inhibition, % at 7.5 µM; hit rate 1.1% among 300,000; AID 2717; in the data active means inhibition above about 75%; inconclusive means no clear call, values can overlap the other calls; tested in HMLE shEcad cells
# T cruzi inh – blocks replication of Trypanosoma cruzi. hit rate 1.4% among 300,000. AID 1885. inhibition, % (no concentration beside the values). T. cruzi beta-gal in NIH3T3, luminescence, 90 h;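 active means mean inhibition across valid replicates above about 55%, limit read from the data; inconclusive means mean below that limit but half or more replicates reach it; inactive means mean below it, under half of replicates reach it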;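 further: signal also drops with host cell toxicity which is not excluded here; 0% = plate median of DMSO wells and 100% = zero luminescence signal; higher percent means less beta-gal luminescence so fewer parasites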
#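 assay system = mouse NIH/3T3 fibroblasts infected with β-gal-expressing T. cruzi Tulahuen C4 | input = 5,000 NIH/3T3 host cells per well | buffer or medium = DMEM plus 2% FBS | timing = 3 h host attachment, then at least 90 h co-culture | measured by = GalScreen luminescence, 60 min | evaluation = luminescence reflecting intracellular parasite burden, expressed as percent inhibition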
# Mdm2-MdmX inh – inhibitors of human Mdm2/MdmX interaction; inhibition, % at 8 µM; hit rate 3% among 330,000; O15151+Q00987; SaOS-2 split-luciferase Mdm2/MdmX complementation, luminescence;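 active means inhibition of at least 50% at 8 µM in the primary screen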
# Target sequence (O15151 whole entry, looked up): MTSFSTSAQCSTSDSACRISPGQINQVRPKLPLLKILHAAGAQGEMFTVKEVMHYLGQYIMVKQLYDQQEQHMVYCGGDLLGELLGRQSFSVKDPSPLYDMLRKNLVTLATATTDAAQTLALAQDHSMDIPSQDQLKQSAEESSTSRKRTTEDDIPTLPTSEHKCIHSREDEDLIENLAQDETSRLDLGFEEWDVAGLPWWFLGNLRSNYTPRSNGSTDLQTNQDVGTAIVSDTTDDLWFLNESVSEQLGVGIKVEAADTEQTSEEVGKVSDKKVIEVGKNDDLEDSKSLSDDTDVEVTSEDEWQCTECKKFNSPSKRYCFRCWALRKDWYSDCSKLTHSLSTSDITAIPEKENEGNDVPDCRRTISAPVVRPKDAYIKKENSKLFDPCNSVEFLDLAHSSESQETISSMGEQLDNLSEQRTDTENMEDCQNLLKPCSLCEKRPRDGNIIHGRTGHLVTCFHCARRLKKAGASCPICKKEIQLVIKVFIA
# Target sequence (Q00987 whole entry, looked up): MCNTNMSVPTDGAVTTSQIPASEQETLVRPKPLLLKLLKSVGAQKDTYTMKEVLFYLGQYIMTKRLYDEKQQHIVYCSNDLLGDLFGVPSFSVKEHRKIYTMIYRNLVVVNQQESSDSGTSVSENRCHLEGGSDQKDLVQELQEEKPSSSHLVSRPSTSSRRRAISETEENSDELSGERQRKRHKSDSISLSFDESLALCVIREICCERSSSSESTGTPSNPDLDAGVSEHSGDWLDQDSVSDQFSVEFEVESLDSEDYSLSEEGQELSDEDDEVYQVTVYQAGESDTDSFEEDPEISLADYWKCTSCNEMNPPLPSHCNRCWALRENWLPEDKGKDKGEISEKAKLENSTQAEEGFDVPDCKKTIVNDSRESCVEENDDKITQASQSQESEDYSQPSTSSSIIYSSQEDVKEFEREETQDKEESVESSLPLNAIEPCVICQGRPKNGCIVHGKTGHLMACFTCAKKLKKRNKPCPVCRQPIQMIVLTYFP
# Beta cell apopt – beta cell apoptosis inhibition | INS-1E cytokine-induced death, ATP luminescence, 48 h; percent of positive-control rescue, neutral wells zero | protection from apoptosis, % (no concentration beside the values) | hit rate 0.8% among 300,000 | AID 435005;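 active means Every replicate reaches about 75%, or at least half do and their mean reaches it too, limit read from the data; inconclusive means At least half of replicates reach the limit but their mean does not; inactive means Under half of replicates reach the limit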;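 further: 0% = cytokine-treated negative control wells and 100% = positive control rescue; higher means more ATP so stronger rescue from cytokine killing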
# UPR CHOP confirm – apoptotic UPR (CHOP) activation, confirmed | shares compounds with UPR CHOP act | CHO-CHOP cells, CHOP-luciferase reporter luminescence; percent of tunicamycin response, DMSO as zero | activation, % at 10 µM | hit rate 64% among 1,000 | AID 463112; in the data active means activation above about 33%;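 further: 0% = DMSO wells and 100% = tunicamycin 10 µg/mL wells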
# XBP1 UPR conf – adaptive UPR (XBP1) activation, confirmed; shares compounds with XBP1 UPR activ; CHO-XBP1 IRE1-XBP1 luciferase reporter, luminescence; activation, % at 20 µM; hit rate 63% among 1,000;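 active means reporter signal at least 30% of the positive control's activation in two or more of four replicate wells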;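 further: plate controls were DMSO negative control for no effect and tunicamycin 10 µg/mL positive control for full effect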
# Mdm2 MdmX conf – confirmation of human Mdm2/MdmX interaction inhibitors; shares compounds with Mdm2-MdmX inh; Mdm2-MdmX binding, luminescent assay; inhibition, % at 8 µM; hit rate 55% among 10,000; in the data active means inhibition above about 40%
# Full FLuc ctr – inhibits full-length luciferase, flagging false Mdm2/MdmX hits; inhibition, % at 8 µM; AID 504607; SaOS-2 full-length luciferase counterscreen, luminescence; hit rate 77% among 6,200; shares compounds with Mdm2-MdmX inh;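 active means mean inhibition at 8 µM reaching about 37%, which flags the compound as non-specific, limit read from the data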;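 further: p53-null SaOS-2 cells with luciferase driven by a doxycycline-inducible promoter; compound on cells about two nights before reading with doxycycline added after day one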
# An asterisk follows results filed as active; ? = inconclusive; . = no result shown. Rows were chosen to be rich in hits. Some 5% of all compounds tested hit in one or more screens of this group.
SMILES,XBP1 UPR activ,UPR CHOP act,CSC inhib,T cruzi inh,Mdm2-MdmX inh,Beta cell apopt,UPR CHOP confirm,Mdm2 MdmX conf,Full FLuc ctr,others
COC(=O)c1ccc(NC(=O)c2nc(S(=O)(=O)Cc3cccc(C)c3)ncc2Cl)cc1,-11,95*,110*,-9,76*,75*,27,91*,52*,
COc1cccc(N=Nc2ccc(O)c3ncccc23)c1,7,107*,123*,34,82*,104*,86*,92*,21,
COc1ccc(C2c3ccc4ccccc4c3Oc3ncn(CCCN(C)C)c(=N)c32)cc1 (stereo not drawn),55*,76*,105*,42,100*,112*,37*,100*,51*,XBP1 UPR conf=60*
O=C(Nc1ccc2oc(-c3ccc4ccccc4c3)nc2c1)c1ccc2c(c1)OCCO2,200*,40*,22,19,80*,49,105*,-2,.,
O=[N+]([O-])c1ccccc1NC1CCN(Cc2ccccc2)CC1,1,0,29,4,3,-9,.,.,.,
O=C(CCl)Nc1cc(S(=O)(=O)N2CCCCCC2)ccc1Cl,-2,83*,15,2,92*,1,70*,36,50*,
CCOC(=O)C1(CCc2ccccc2)CCN(C(=O)CN2C(=O)CSC2=O)CC1,1,1,4,6,-10,4,.,.,.,
O=C(Nc1cc(S(=O)(=O)N2CCOCC2)ccc1N1CCOCC1)c1ccccc1F,1,-2,-10,.,-20,4,.,.,.,
O=C(Nc1ccncc1)c1cc(-c2ccccn2)nc2ccccc12,-1,0,-5,1,9,1,.,.,.,
Cc1nc([N+](=O)[O-])c(Br)n1CC(=O)c1ccc(Br)cc1,-3,75*,34,36,63*,-10,43*,10,.,
O=C(C[C@@H]1C/C=C/CC[C@H](Cc2ccc(F)cc2)C(=O)OC[C@@H](Cc2ccccc2)NC1=O)N[C@H](CO)Cc1ccccc1,152*,65*,105*,.,96*,124*,12,93*,30,XBP1 UPR conf=47*
Cc1ccc(-c2nnc(-c3ccc(NC(=O)Cc4cccs4)cc3)o2)cc1,142*,41*,44,45,78*,43,15,21,.,XBP1 UPR conf=52*
COc1ccc(NC(C)=O)cc1CNC(=O)COc1c(C)c(C)cc(C)c1C,-1,2,1,4,-17,3,.,.,.,
O=c1c2ccccc2nc(/C=C/c2c[nH]c3ccccc23)n1-c1ccc([N+](=O)[O-])cc1,2,6,0,40,14,4,.,.,.,
CCOc1ccc(-n2c(C)cc(C(=O)CCl)c2C)cc1,70*,244*,17,86*,94*,36,621*,55*,88*,XBP1 UPR conf=202*
Cc1nc(SCC(=O)Nc2ccc(F)cc2)c(C#N)c(C)c1CC(=O)c1ccc(Br)cc1,98*,57*,-2,4,97*,-7,35*,76*,80*,XBP1 UPR conf=68*
O=C(CN1C(=O)c2ccccc2S1(=O)=O)c1cccc(Br)c1,-8,-7,-9,-6,23,-1,.,.,.,
COc1ccc(C2NC(=S)N(c3ccccc3)C(C)=C2C(=O)Nc2ccccc2)cc1 (stereo not drawn),-1,0,1,2,20,-9,.,.,.,
CC(=O)NC(NC(=S)N1CCCCCC1)C(Cl)(Cl)Cl (stereo not drawn),-1,0,5,-21,12,-2,.,.,.,
O=C1C(c2ccccc2)=[N+]([O-])c2ccccc21,16,67*,82*,25,93*,47,29,19,.,
O=C(c1cc(-c2ccccc2)nc2ccccc12)N1N=C(C(F)F)CC1(O)C(F)F (stereo not drawn),-1,-1,0,20,-9,5,.,.,.,
FC(F)(F)c1nnc(-c2ccccc2)nc1Sc1ccc(Cl)cc1,-6,84*,80*,39,86*,63,-1,34,16,
Clc1nc2c(-c3ccccc3)nnn2c2ccccc12,0,60*,71,64*,100*,-5,32,55*,51*,
CCCN=C1N(CC)C[C@@H]2[C@@H]3C(=O)N(C)C(=O)[C@@H]3[C@](CC)(C(=O)OC)N12,0,2,.,.,22,.,.,.,.,
Cc1onc(-c2c(F)cccc2Cl)c1C(=O)OCC(=O)c1c[nH]c2ccccc12,-4,0,3,15,27,0,.,.,.,
SMILES,XBP1 UPR activ,UPR CHOP act,CSC inhib,T cruzi inh,Mdm2-MdmX inh,Beta cell apopt,UPR CHOP confirm,Mdm2 MdmX conf,Full FLuc ctr,others
O=C(NNC(=O)c1cc2ccccc2cc1O)c1cccs1,-2,6,11,-15,-31,4,.,.,.,
COc1ccc2ccccc2c1/C=N/NC(=O)c1cccc(C)c1,0,1,-4,-27,4,0,.,.,.,
CCCN(C(=O)c1c(-c2ccccc2)noc1C)c1c(N)n(Cc2ccccc2)c(=O)[nH]c1=O,7,-1,.,.,-32,-2,.,.,.,
CC(C)c1cc(C(=O)N2CCCC(CCC(=O)NCc3ccccc3F)C2)n(C)n1 (stereo not drawn),-2,0,-30,8,-15,23,.,.,.,
Cc1cc(N/N=C/c2ccccc2[N+](=O)[O-])nc(-n2nc(C)cc2C)n1,12,121*,54,69*,53*,128*,94*,37,43*,
Cc1cccc2sc(NC(=O)c3cc(S(=O)(=O)N(C)C)ccc3N3CCCC3)nc12,55*,63*,59,39,65*,-13,47*,70*,45*,XBP1 UPR conf=78*
CC[C@@H](C)[C@H](NC(=O)OC(C)(C)C)c1nnc(S(=O)(=O)Cc2cc(C)ccc2C)o1,-16,225*,66,-54,82*,-1,100*,66*,3,
COc1cc(C(Nc2ccccn2)c2ccc3ccc(C)nc3c2O)cc(OC)c1O (stereo not drawn),1,263*,70,52,79*,3,251*,81*,51*,
COc1ccc(Cl)cc1NC(=O)c1noc(C)c1[N+](=O)[O-],-1,-1,22,-14,8,-5,.,.,.,
COc1ccc(-n2ncc(Cl)c(Cl)c2=O)cc1,-7,50*,.,57*,100*,.,23,99*,52*,
